Assay results: ChEMBL document CHEMBL5046259, “Cannabinoids Block Cellular Entry of SARS-CoV-2 and the Emerging Variants” (J Nat Prod, 2022)
In brackets after ≈: the same amount, converted by molar mass.

What was measured:
Format in all cases: functional, organism-based
SARS-CoV-2 [1] = test: Antiviral activity against SARS-CoV-2 variant B.1.351 strain infected in African green monkey Vero E6 cells assessed as inhibition of viral entry incubated for 1 hr prior to infection and measured after 48 hrs by Focus forming assay; conditions: Severe acute respiratory syndrome coronavirus 2, B.1.351, Vero C1008
SARS-CoV-2 [2] = test: Antiviral activity against SARS-CoV-2 variant B.1.1.7 strain infected in African green monkey Vero E6 cells assessed as inhibition of viral entry incubated for 1 hr proir to infection and measured after 48 hrs by Focus forming assay; conditions: Severe acute respiratory syndrome coronavirus 2, B.1.1.7, Vero C1008
SARS-CoV-2 [3] = test: Antiviral activity against pseudovirus SARS-CoV-2 spike protein infected in HEK293T cells overexpressing ACE2 assessed as inhibition on pseudovirus infection incubated for 45 hrs by fluorescence microscopy; conditions: Severe acute respiratory syndrome coronavirus 2, HEK-293T
How it was run: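 293T-ACE2 cells were seeded at 10 000 per well. Spike-pseudotyped lentivirus carrying a GFP reporter was mixed with 2-fold serial dilutions of compound (in DMSO) or vehicle for 1 h at 37 °C, then added to cells with 5 μg/mL Polybrene. After 44 h, cells were fixed and DAPI-stained. Total GFP area was normalized to DAPI and to vehicle (n = 3). IC50 came from a three-parameter logistic fit.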

SMILES	IC50 (SARS-CoV-2 [1]) [µg/mL]	IC50 (SARS-CoV-2 [2]) [µg/mL]	IC50 (SARS-CoV-2 [3]) [µg/mL]
CCCCCc1cc(O)c(C/C=C(\C)CCC=C(C)C)c(O)c1C(=O)O [CANNABIGEROLIC ACID]	35 (≈ 97.1 µM)	26 (≈ 72.1 µM)	8.4 (≈ 23.3 µM)
C=C(C)[C@@H]1CCC(C)=C[C@H]1c1c(O)cc(CCCCC)c(C(=O)O)c1O [CANNABIDIOLIC ACID]	19 (≈ 53 µM)	11 (≈ 30.7 µM)	7.7 (≈ 21.5 µM)
